Experiments:
[1] = Antioxidant activity against lipid peroxidation at 90 uM after 10 hrs by ferric thiocyanate method relative to control; type: functional
Method in brief: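 Linoleic acid (>99%) emulsified with Tween 20, biphasic autoxidation system; each antioxidant at 90 µM final, held at 50 °C in the dark; lipid peroxidation read by ferric thiocyanate absorbance at 10 h, expressed as percent inhibition (%Pi) against untreated control; triplicate, mean ± standard error.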

[2] = tested on: Radical scavenging activity; experiment: Antioxidant activity assessed as DPPH free radical scavenging activity at 25 uM after 20 mins relative to control; type: functional
Method in brief: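 DPPH radical scavenging run in methanol and in acetate-buffered (pH 5.5) methanol; antioxidant:DPPH molar ratio 0.25; triplicate, repeated five times; mean ± standard error.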

[3] = molecular target: Xanthine dehydrogenase/oxidase (Homo sapiens, UniProt P47989); experiment: Inhibition of xanthine oxidase after 15 mins; conditions: 0.25 h
Method in brief: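 Xanthine oxidase inhibition with test agent at 0.1 mM; triplicate, mean ± standard error.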

Chain of Xanthine dehydrogenase/oxidase (P47989 whole entry): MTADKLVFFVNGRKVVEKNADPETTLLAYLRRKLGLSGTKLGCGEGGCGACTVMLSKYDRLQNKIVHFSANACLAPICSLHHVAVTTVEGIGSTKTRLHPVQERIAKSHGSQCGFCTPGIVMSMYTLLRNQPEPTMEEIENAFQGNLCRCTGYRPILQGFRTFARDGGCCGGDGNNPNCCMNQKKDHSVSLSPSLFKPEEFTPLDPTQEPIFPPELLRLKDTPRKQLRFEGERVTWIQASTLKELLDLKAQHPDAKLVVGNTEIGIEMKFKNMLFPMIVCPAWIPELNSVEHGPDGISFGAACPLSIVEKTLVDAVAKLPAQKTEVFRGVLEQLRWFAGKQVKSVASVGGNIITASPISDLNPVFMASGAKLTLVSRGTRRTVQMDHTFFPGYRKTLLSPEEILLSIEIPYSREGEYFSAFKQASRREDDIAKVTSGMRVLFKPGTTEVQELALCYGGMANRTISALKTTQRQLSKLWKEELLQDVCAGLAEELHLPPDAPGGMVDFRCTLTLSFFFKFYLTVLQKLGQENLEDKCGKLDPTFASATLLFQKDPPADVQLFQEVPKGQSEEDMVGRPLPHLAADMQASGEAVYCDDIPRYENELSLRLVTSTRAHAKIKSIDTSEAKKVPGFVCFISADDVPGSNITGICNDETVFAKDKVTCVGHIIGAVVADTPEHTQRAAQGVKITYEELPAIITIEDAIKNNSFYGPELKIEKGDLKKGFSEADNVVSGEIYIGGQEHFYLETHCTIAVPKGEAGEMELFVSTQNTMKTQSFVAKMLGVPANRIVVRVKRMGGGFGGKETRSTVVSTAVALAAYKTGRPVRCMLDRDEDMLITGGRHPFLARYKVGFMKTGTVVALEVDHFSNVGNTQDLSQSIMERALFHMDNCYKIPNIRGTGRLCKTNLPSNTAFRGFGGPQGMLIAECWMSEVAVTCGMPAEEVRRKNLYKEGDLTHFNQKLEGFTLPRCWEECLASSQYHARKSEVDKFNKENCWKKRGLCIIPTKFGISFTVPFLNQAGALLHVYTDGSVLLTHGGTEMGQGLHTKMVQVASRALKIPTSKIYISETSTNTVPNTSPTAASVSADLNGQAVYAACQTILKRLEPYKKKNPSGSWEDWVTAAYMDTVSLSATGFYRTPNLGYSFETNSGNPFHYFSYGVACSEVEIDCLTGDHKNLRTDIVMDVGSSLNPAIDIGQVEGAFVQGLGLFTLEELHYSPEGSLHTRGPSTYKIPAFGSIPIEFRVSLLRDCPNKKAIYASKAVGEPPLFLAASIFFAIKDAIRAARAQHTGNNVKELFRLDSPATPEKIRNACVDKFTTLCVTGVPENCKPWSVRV

Compound	Activity [1] [%]	Activity [2] [%]	inhibition (INH) [3] [%]
NC(=O)[C@@H]1CCCN1C(=O)[C@H](Cc1cnc[nH]1)NC(=O)/C=C/c1ccc(O)c(O)c1	61		
NC(=O)CCNC(=O)[C@H](Cc1cnc[nH]1)NC(=O)/C=C/c1ccc(O)c(O)c1	71		
NC(=O)[C@H](CS)NC(=O)[C@H](Cc1cnc[nH]1)NC(=O)/C=C/c1ccc(O)c(O)c1	79		
NC(=O)[C@H](Cc1cnc[nH]1)NC(=O)CCNC(=O)/C=C/c1ccc(O)c(O)c1	64	70	
NC(=O)[C@H](Cc1cnc[nH]1)NC(=O)[C@H](CC(=O)O)NC(=O)/C=C/c1ccc(O)c(O)c1	82	52	
NC(=O)[C@H](Cc1cnc[nH]1)NC(=O)[C@H](Cc1ccccc1)NC(=O)/C=C/c1ccc(O)c(O)c1	80	59	
C[C@H](NC(=O)[C@H](Cc1cnc[nH]1)NC(=O)/C=C/c1ccc(O)c(O)c1)C(N)=O	66		
NC(=O)[C@H](Cc1ccccc1)NC(=O)[C@H](Cc1cnc[nH]1)NC(=O)/C=C/c1ccc(O)c(O)c1	72		
NC(=O)[C@H](Cc1ccccc1)NC(=O)/C=C/c1ccc(O)c(O)c1	73	51	
NC(=O)[C@H](CC(=O)O)NC(=O)[C@H](Cc1cnc[nH]1)NC(=O)/C=C/c1ccc(O)c(O)c1	73	49	
C[C@H](NC(=O)/C=C/c1ccc(O)c(O)c1)C(=O)N[C@@H](Cc1cnc[nH]1)C(N)=O	84		
O=C(O)/C=C/c1ccc(O)c(O)c1		47	
NC(=O)[C@H](Cc1cnc[nH]1)NC(=O)[C@@H]1CCCN1C(=O)/C=C/c1ccc(O)c(O)c1	87	71	52
NC(=O)[C@H](CO)NC(=O)[C@H](Cc1cnc[nH]1)NC(=O)/C=C/c1ccc(O)c(O)c1	71		
NC(=O)[C@H](Cc1cnc[nH]1)NC(=O)[C@H](CO)NC(=O)/C=C/c1ccc(O)c(O)c1	83		
NCCCC[C@H](NC(=O)[C@H](Cc1cnc[nH]1)NC(=O)/C=C/c1ccc(O)c(O)c1)C(N)=O	76	54	
NCCCC[C@H](NC(=O)/C=C/c1ccc(O)c(O)c1)C(=O)N[C@@H](Cc1cnc[nH]1)C(N)=O	84	65	
COc1ccc(O)c(C(C)(C)C)c1.COc1ccc(O)cc1C(C)(C)C	86	62	
NC(=O)[C@H](Cc1cnc[nH]1)NC(=O)[C@H](CS)NC(=O)/C=C/c1ccc(O)c(O)c1	84		
NC(=O)[C@H](Cc1cnc[nH]1)NC(=O)[C@H](Cc1cnc[nH]1)NC(=O)/C=C/c1ccc(O)c(O)c1	80		

Source: ChEMBL document CHEMBL1177760, “Antioxidative activities of histidine containing caffeic acid-dipeptides” (Bioorg Med Chem Lett, 2010)
